Results published in ChEMBL document CHEMBL2424563, “Semisynthesis of mallotus B from rottlerin: evaluation of cytotoxicity and apoptosis-inducing activity” (J Nat Prod, 2013).
Active and inactive are the calls of the source. The rule behind the calls is not given here.

test system: PC-3; experiment: Cytotoxicity against human PC3 cells after 48 hrs by MTT assay; format: functional, cell-based; details: PC-3, 48 h
Outline: (§1)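 Cell lines from NCI, grown in RPMI1640 or MEM with 10% heat-inactivated FBS at 37 °C under 5% CO2. Seeded at 6000 cells/well overnight, then exposed to 1, 10, 30, 50 and 100 μM for 48 h. MTT (2.5 mg/mL) added for 3 h, formazan dissolved in DMSO, OD read at 540 nm (ref 620 nm). Growth taken as treated vs untreated absorbance, giving IC50.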

Structure (SMILES) | IC50 [µM]
CC(=O)c1c(O)c(C)c(O)c(Cc2c(O)c3c(c(C(=O)/C=C/c4ccccc4)c2O)OC(C)(C)C=C3)c1O [ROTTLERIN] | > 20

test system: HL-60; experiment: Cytotoxicity against human HL60 cells after 48 hrs by MTT assay; format: functional, cell-based; details: HL-60, 48 h; outline: as §1

Structure (SMILES) | IC50 [µM]
CC(=O)c1c(O)c(C)c(O)c(Cc2c(O)c3c(c(C(=O)/C=C/c4ccccc4)c2O)OC(C)(C)C=C3)c1O [ROTTLERIN] | 9

test system: MIA PaCa-2; experiment: Cytotoxicity against human MIAPaCa2 cells after 48 hrs by MTT assay; format: functional, cell-based; details: MIA PaCa-2, 48 h; outline: as §1

Structure (SMILES) | IC50 [µM]
CC(=O)c1c(O)c(C)c(O)c(Cc2c(O)c3c(c(C(=O)/C=C/c4ccccc4)c2O)OC(C)(C)C=C3)c1O [ROTTLERIN] | 8

test system: COLO 205; experiment: Cytotoxicity against human COLO205 cells after 48 hrs by MTT assay; format: functional, cell-based; details: COLO 205, 48 h; outline: as §1

Structure (SMILES) | IC50 [µM]
CC(=O)c1c(O)c(C)c(O)c(Cc2c(O)c3c(c(C(=O)/C=C/c4ccccc4)c2O)OC(C)(C)C=C3)c1O [ROTTLERIN] | > 20

test system: HepG2; experiment: Cytotoxicity against human HepG2 cells after 48 hrs by MTT assay; format: functional, cell-based; details: HepG2, 48 h; outline: as §1

Structure (SMILES) | IC50 [µM]
CC(=O)c1c(O)c(C)c(O)c(Cc2c(O)c3c(c(C(=O)/C=C/c4ccccc4)c2O)OC(C)(C)C=C3)c1O [ROTTLERIN] | > 20

test system: HL-60; experiment: Induction of apoptosis in human HL60 cells assessed as formation of scattered apoptotic bodies at 20 to 40 uM after 24 hrs by fluorescence microscopic analysis; format: functional, cell-based; details: not given
Outline: (§2)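 After 24 h exposure, HL-60 cells were pelleted at 400g, washed twice in PBS and fixed in cold acetic acid–methanol (1:3) for 3 h on ice. They were spread on slides and dried overnight at room temperature. Staining used Hoechst 33258 (5 μg/mL in 0.45 M disodium phosphate/0.01 M citric acid/0.05% Tween 20) for 30 min at room temperature. Slides were mounted in PBS–glycerol and viewed by fluorescence microscopy at 30× for condensed nuclei and apoptotic bodies.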

Structure (SMILES) | Activity
CC(=O)c1c(O)c(C)c(O)c(Cc2c(O)c3c(c(C(=O)/C=C/c4ccccc4)c2O)OC(C)(C)C=C3)c1O [ROTTLERIN] | Active

test system: HL-60; experiment: Induction of apoptosis in human HL60 cells assessed as nuclear condensation at 20 to 40 uM after 24 hrs by fluorescence microscopic analysis; format: functional, cell-based; details: not given; outline: as §2

Structure (SMILES) | Activity
CC(=O)c1c(O)c(C)c(O)c(Cc2c(O)c3c(c(C(=O)/C=C/c4ccccc4)c2O)OC(C)(C)C=C3)c1O [ROTTLERIN] | Active

test system: HL-60; experiment: Induction of apoptosis in human HL60 cells assessed as shrinkage of cell size at 20 to 40 uM after 24 hrs by fluorescence microscopic analysis; format: functional, cell-based; details: not given; outline: as §2

Structure (SMILES) | Activity
CC(=O)c1c(O)c(C)c(O)c(Cc2c(O)c3c(c(C(=O)/C=C/c4ccccc4)c2O)OC(C)(C)C=C3)c1O [ROTTLERIN] | Active

test system: HL-60; experiment: Induction of apoptosis in human HL60 cells assessed as cell wall deformation at 20 to 40 uM after 24 hrs by fluorescence microscopic analysis; format: functional, cell-based; details: not given; outline: as §2

Structure (SMILES) | Activity
CC(=O)c1c(O)c(C)c(O)c(Cc2c(O)c3c(c(C(=O)/C=C/c4ccccc4)c2O)OC(C)(C)C=C3)c1O [ROTTLERIN] | Active

test system: HL-60; experiment: Induction of apoptosis in human HL60 cells assessed as vesicle formation at 10 to 40 uM after 24 hrs by phase contrast microscopic analysis; format: functional, cell-based; details: not given
Outline: (§3)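 HL-60 cells were exposed to the test concentrations for 24 h. Unstained cells were then photographed under phase-contrast microscopy to assess cellular morphology.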

Structure (SMILES) | Activity
CC(=O)c1c(O)c(C)c(O)c(Cc2c(O)c3c(c(C(=O)/C=C/c4ccccc4)c2O)OC(C)(C)C=C3)c1O [ROTTLERIN] | Active

test system: HL-60; experiment: Induction of apoptosis in human HL60 cells assessed as blebbing of cell wall at 10 to 40 uM after 24 hrs by phase contrast microscopic analysis; format: functional, cell-based; details: not given; outline: as §3

Structure (SMILES) | Activity
CC(=O)c1c(O)c(C)c(O)c(Cc2c(O)c3c(c(C(=O)/C=C/c4ccccc4)c2O)OC(C)(C)C=C3)c1O [ROTTLERIN] | Active

test system: HL-60; experiment: Cell cycle arrest in human HL60 cells assessed as accumulation at sub-G0 phase after 24 hrs by propidium iodide staining-based FACS flow cytometric analysis; format: functional; details: not given
Outline: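 HL-60 cells at 0.44 × 10^6/mL treated at 10, 20, 30 and 40 μM for 24 h. Collected at 400g, then fixed overnight in ice-cold 70% ethanol at 4 °C. RNase (0.2 mg/mL) at 37 °C for 1 h, then PI (10 μg/mL) for 30 min in the dark. Flow cytometry on 10 000 events, FL2-A vs FL2-W. Sub-G0 fraction taken as apoptotic.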

Structure (SMILES) | Activity
CC(=O)c1c(O)c(C)c(O)c(Cc2c(O)c3c(c(C(=O)/C=C/c4ccccc4)c2O)OC(C)(C)C=C3)c1O [ROTTLERIN] | Dose-dependent effect

test system: HL-60; experiment: Induction of mitochondrial membrane potential loss in human HL60 cells at 40 uM after 24 hrs by rhodamine-123 staining-based FACS flow cytometric analysis (reference value: 5%); format: functional; details: not given

Structure (SMILES) | Activity [%]
CC(=O)c1c(O)c(C)c(O)c(Cc2c(O)c3c(c(C(=O)/C=C/c4ccccc4)c2O)OC(C)(C)C=C3)c1O [ROTTLERIN] | 89

test system: HL-60; experiment: Induction of mitochondrial membrane potential loss in human HL60 cells at 30 uM after 24 hrs by rhodamine-123 staining-based FACS flow cytometric analysis (reference value: 5%); format: functional; details: not given

Structure (SMILES) | Activity [%]
CC(=O)c1c(O)c(C)c(O)c(Cc2c(O)c3c(c(C(=O)/C=C/c4ccccc4)c2O)OC(C)(C)C=C3)c1O [ROTTLERIN] | 61

test system: HL-60; experiment: Induction of mitochondrial membrane potential loss in human HL60 cells at 20 uM after 24 hrs by rhodamine-123 staining-based FACS flow cytometric analysis (reference value: 5%); format: functional; details: not given

Structure (SMILES) | Activity [%]
CC(=O)c1c(O)c(C)c(O)c(Cc2c(O)c3c(c(C(=O)/C=C/c4ccccc4)c2O)OC(C)(C)C=C3)c1O [ROTTLERIN] | 28

test system: HL-60; experiment: Induction of mitochondrial membrane potential loss in human HL60 cells at 10 uM after 24 hrs by rhodamine-123 staining-based FACS flow cytometric analysis (reference value: 5%); format: functional; details: not given

Structure (SMILES) | Activity [%]
CC(=O)c1c(O)c(C)c(O)c(Cc2c(O)c3c(c(C(=O)/C=C/c4ccccc4)c2O)OC(C)(C)C=C3)c1O [ROTTLERIN] | 18
